Test results taken from ChEMBL document CHEMBL2346506, “Cytotoxicity and modulation of cancer-related signaling by (Z)- and (E)-3,4,3',5'-tetramethoxystilbene isolated from Eugenia rigida” (J Nat Prod, 2013).
The source made the active and inactive calls. The rule behind the calls is not given here.

What was measured:
BT-549 = assay: Cytotoxicity against human BT549 cells assessed as growth inhibition measured after 48 hrs by Neutral Red dye assay; settings: BT-549, 48 h
[1] = target: T1, Nitric oxide synthase, inducible (Mus musculus) (UniProt P29477); assay: Inhibition of iNOS in LPS-induced mouse RAW264.7 cells assessed as inhibition of […] up to 33.3 uM measured after 24 hrs; type: cell-based
T1 sequence (whole entry): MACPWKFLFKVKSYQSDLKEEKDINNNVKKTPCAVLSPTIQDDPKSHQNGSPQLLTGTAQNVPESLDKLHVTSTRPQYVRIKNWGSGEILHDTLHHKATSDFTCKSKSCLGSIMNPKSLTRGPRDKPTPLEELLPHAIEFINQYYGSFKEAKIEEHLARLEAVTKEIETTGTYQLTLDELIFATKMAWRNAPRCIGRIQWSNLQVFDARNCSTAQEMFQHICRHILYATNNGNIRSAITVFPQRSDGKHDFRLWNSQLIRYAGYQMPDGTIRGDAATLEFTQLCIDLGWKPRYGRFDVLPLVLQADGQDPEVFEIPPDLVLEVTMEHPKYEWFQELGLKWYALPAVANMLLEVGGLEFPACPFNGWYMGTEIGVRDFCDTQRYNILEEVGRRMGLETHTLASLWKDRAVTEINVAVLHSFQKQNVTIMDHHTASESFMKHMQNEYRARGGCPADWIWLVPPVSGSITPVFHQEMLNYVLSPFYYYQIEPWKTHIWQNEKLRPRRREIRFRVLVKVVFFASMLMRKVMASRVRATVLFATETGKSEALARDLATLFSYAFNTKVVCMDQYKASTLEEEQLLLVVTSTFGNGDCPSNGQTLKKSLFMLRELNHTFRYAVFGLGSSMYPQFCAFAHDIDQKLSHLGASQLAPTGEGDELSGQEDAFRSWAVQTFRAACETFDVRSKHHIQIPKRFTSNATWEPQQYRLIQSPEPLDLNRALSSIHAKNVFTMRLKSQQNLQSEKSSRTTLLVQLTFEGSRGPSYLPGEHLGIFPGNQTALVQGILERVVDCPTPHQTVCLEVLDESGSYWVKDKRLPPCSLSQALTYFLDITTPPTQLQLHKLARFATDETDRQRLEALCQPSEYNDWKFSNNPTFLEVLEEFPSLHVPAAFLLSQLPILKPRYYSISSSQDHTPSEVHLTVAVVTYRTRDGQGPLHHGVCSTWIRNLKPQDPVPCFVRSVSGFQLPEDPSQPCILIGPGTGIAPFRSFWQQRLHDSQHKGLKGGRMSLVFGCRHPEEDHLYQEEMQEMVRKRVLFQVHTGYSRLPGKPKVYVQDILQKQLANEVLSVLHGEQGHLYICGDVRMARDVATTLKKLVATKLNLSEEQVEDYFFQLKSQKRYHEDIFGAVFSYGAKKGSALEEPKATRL
Procedure, shortened: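 RAW 264.7 macrophages seeded at 50 000 per well and grown 24 h. Compound added 30 min before LPS (5 μg/mL), then cells incubated a further 24 h. Nitrite in the supernatant measured with Griess reagent relative to vehicle control. Parthenolide served as positive control; cytotoxicity checked in parallel.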

LLC-PK1 = assay: Cytotoxicity against pig LLC-PK1 cells assessed as growth inhibition measured after 48 hrs by Neutral Red dye assay; settings: Sus scrofa, LLC-PK1, 48 h
HeLa [2] = assay: Inhibition of smad3/4 signaling pathway in human HeLa cells assessed as inhibition of TGF-beta induced luciferase treated 30 mins before induction; type: functional, cell-based
Procedure, shortened: (§1)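 Reporter assay in cells transfected with pathway luciferase plasmids. Cells plated at 0.015 × 10⁶ per well in 10% FBS, switched after 24 h to DMEM with 1% FBS, then transfected. 24 h after transfection, compound (final 40, 60, 80 or 100 μM) was added, followed 30 min later by inducer (IL-6, TGF-β, wnt3a or PMA). Luciferase was read 4 or 6 h after induction (6 h for Notch, Wnt, Hedgehog). Value is the IC50 or the lowest concentration giving maximal 50–60% inhibition; two independent experiments.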

HeLa [3] = assay: Inhibition of Stat3 signaling pathway in human HeLa cells assessed as measured as lowest concentration required 50 to 60 % inhibition of IL-6 induced luciferase treated 30 mins before induction; type: functional
Procedure, shortened: as §1

[4] = Inhibition of NFkappaB signaling pathway in human HeLa cells assessed as inhibition of PMA induced luciferase treated 30 mins before induction; type: cell-based
Procedure, shortened: as §1

SK-MEL = assay: Cytotoxicity against human SK-MEL cells assessed as growth inhibition measured after 48 hrs by Neutral Red dye assay
HeLa [5] = assay: Inhibition of smad3/4 signaling pathway in human HeLa cells assessed as measured as lowest concentration required 50 to 60 % inhibition of TGF-beta induced luciferase treated 30 mins before induction; type: functional
Procedure, shortened: as §1

HeLa [6] = assay: Inhibition of Stat3 signaling pathway in human HeLa cells assessed as inhibition of IL-6 induced luciferase treated 30 mins before induction; type: functional, cell-based
Procedure, shortened: as §1

[7] = target: Myc proto-oncogene protein (Homo sapiens) (UniProt P01106); assay: Inhibition of Myc signaling pathway in human HeLa cells assessed as measured as lowest concentration required 50 to 60 % inhibition of PMA induced luciferase treated 30 mins before induction; type: cell-based
Sequence of Myc proto-oncogene protein (Homo sapiens) (P01106 whole entry): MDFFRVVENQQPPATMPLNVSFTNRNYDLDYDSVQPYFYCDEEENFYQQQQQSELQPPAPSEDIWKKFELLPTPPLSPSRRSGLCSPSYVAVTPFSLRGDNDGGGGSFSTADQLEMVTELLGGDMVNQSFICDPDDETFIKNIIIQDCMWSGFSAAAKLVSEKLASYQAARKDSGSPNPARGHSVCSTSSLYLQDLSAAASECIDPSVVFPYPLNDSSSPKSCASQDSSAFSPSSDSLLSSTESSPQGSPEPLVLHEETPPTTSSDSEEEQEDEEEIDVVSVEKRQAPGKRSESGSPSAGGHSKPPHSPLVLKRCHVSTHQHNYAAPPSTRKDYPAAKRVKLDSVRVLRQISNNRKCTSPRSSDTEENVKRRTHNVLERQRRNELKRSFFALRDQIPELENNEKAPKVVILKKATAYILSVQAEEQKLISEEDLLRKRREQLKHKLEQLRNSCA
Procedure, shortened: as §1

[8] = Inhibition of Notch signaling pathway in human HeLa cells assessed as measured as lowest concentration required 50 to 60 % inhibition of PMA induced luciferase treated 30 mins before induction; type: cell-based
Procedure, shortened: as §1

[9] = Inhibition of Wnt signaling pathway in human HeLa cells assessed as inhibition of Wnt3a induced luciferase treated 30 mins before induction; type: cell-based
Procedure, shortened: as §1

KB = assay: Cytotoxicity against human KB cells assessed as growth inhibition measured after 48 hrs by Neutral Red dye assay
[10] = Inhibition of Notch signaling pathway in human HeLa cells assessed as inhibition of PMA induced luciferase treated 30 mins before induction; type: cell-based
Procedure, shortened: as §1

Vero = assay: Cytotoxicity against african green monkey Vero cells assessed as growth inhibition measured after 48 hrs by Neutral Red dye assay; settings: Chlorocebus sabaeus
[11] = Inhibition of Ets signaling pathway in human HeLa cells assessed as measured as lowest concentration required 50 to 60 % inhibition of PMA induced luciferase treated 30 mins before induction; type: cell-based
Procedure, shortened: as §1

[12] = Inhibition of AP1 signaling pathway in human HeLa cells assessed as measured as lowest concentration required 50 to 60 % inhibition of PMA induced luciferase treated 30 mins before induction; type: cell-based
Procedure, shortened: as §1

[13] = Inhibition of NFkappaB signaling pathway in human HeLa cells assessed as measured as lowest concentration required 50 to 60 % inhibition of PMA induced luciferase treated 30 mins before induction; type: cell-based
Procedure, shortened: as §1

[14] = Inhibition of E2F signaling pathway in human HeLa cells assessed as inhibition of PMA induced luciferase at 100 uM treated 30 mins before induction; type: cell-based
Procedure, shortened: as §1

[15] = Inhibition of Hedgehog signaling pathway in human HeLa cells assessed as inhibition of PMA induced luciferase at 100 uM treated 30 mins before induction; type: cell-based
Procedure, shortened: as §1

SK-OV-3 [16] = assay: Cytotoxicity against human SKOV3 cells assessed as growth inhibition measured at 100 uM after 48 hrs by […] assay; type: functional, cell-based
HeLa [17] = assay: Cytotoxicity against human HeLa cells assessed as growth inhibition measured after 48 hrs by Neutral Red dye assay
[18] = Inhibition of AP1 signaling pathway in human HeLa cells assessed as inhibition of PMA induced luciferase treated 30 mins before induction; type: cell-based
Procedure, shortened: as §1

HL-60 [19] = assay: Inhibition of PMA induced ROS generation in human HL60 cells assessed as inhibition of ROA mediated oxidation of DCFH at 100 uM; type: functional, cell-based
Procedure, shortened: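 HL-60 cells (0.8 × 10⁶/mL) in RPMI-1640 with 10% FBS were pretreated 30 min with compound (0.4–100 μM). PMA (100 ng/mL) was then added for 30 min, followed by DCFH-DA (5 μg/mL) for 15 min. DCF fluorescence read at Ex 485 / Em 530 nm and compared with vehicle control. Trolox served as positive control.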

HL-60 [20] = assay: Cytotoxicity against human HL60 cells assessed as growth inhibition measured after 48 hrs by XTT assay; type: functional, cell-based; settings: HL-60, 48 h
[21] = Inhibition of Wnt signaling pathway in human HeLa cells assessed as measured as lowest concentration required 50 to 60 % inhibition of Wnt3a induced luciferase treated 30 mins before induction; type: cell-based
Procedure, shortened: as §1

[22] = Inhibition of Ets signaling pathway in human HeLa cells assessed as inhibition of PMA induced luciferase treated 30 mins before induction; type: cell-based
Procedure, shortened: as §1

[23] = target: Forkhead box protein O1 (Homo sapiens) (UniProt Q12778); assay: Inhibition of FoxO signaling pathway in human HeLa cells assessed as inhibition of luciferase at 100 uM […]; type: cell-based
Sequence of Forkhead box protein O1 (Homo sapiens) (Q12778 whole entry): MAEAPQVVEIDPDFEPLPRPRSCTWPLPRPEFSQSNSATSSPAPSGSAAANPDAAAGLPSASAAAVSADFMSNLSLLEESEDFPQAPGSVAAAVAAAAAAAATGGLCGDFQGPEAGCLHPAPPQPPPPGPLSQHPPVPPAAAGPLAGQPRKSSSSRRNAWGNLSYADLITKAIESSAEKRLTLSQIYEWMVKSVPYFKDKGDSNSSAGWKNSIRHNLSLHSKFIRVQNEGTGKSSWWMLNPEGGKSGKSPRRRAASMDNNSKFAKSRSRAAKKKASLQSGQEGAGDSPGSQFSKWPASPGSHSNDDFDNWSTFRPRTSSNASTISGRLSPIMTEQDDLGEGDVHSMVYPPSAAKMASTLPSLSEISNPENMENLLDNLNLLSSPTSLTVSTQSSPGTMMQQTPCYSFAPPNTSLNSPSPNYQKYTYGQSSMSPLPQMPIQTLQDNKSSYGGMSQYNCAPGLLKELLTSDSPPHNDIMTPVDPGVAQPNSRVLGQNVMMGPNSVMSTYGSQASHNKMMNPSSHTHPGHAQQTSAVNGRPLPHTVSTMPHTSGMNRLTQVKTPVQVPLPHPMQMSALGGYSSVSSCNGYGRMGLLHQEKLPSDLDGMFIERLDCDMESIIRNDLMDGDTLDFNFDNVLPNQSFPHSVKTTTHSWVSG

[24] = Inhibition of NFkappaB signaling pathway in human HeLa cells assessed as inhibition of PMA induced luciferase at 100 uM treated 30 mins before induction; type: cell-based
Procedure, shortened: as §1

[25] = Inhibition of AP1 signaling pathway in human HeLa cells assessed as inhibition of PMA induced luciferase at 100 uM treated 30 mins before induction; type: cell-based
Procedure, shortened: as §1

[26] = target: Myc proto-oncogene protein (Homo sapiens) (UniProt P01106); assay: Inhibition of Myc signaling pathway in human HeLa cells assessed as inhibition of PMA induced luciferase at 100 uM treated 30 mins before induction; type: cell-based
Procedure, shortened: as §1

SK-OV-3 [27] = assay: Cytotoxicity against human SKOV3 cells assessed as growth inhibition measured after 48 hrs by Neutral Red dye assay; settings: SK-OV-3, 48 h
[28] = Inhibition of Ets signaling pathway in human HeLa cells assessed as inhibition of PMA induced luciferase at 100 uM treated 30 mins before induction; type: cell-based
Procedure, shortened: as §1

HeLa [29] = assay: Inhibition of Stat3 signaling pathway in human HeLa cells assessed as inhibition of IL-6 induced luciferase at 100 uM treated 30 mins before induction; type: functional
Procedure, shortened: as §1

[30] = Inhibition of Notch signaling pathway in human HeLa cells assessed as inhibition of PMA induced luciferase at 100 uM treated 30 mins before induction; type: cell-based
Procedure, shortened: as §1

Row | SMILES | IC50 (BT-549) [µM] | IC50 (LLC-PK1) [µM] | IC50 (SK-MEL) [µM] | IC50 (KB) [µM] | IC50 (Vero) [µM] | inhibition [14] | inhibition [15] | IC50 (HeLa [17]) [µM] | inhibition [23] | IC50 (SK-OV-3 [27]) [µM] | also measured
1 | COc1cc(/C=C\c2ccc(OC)c(OC)c2)cc(OC)c1 [(Z)-3,4,3',5'-TETRAMETHOXYSTILBENE] | 4 | 6 | 4.3 | 4.3 | > 33.3 | < 40% | < 40% | 3.6 | < 40% |  | inhibition [1]: inactive; IC50 (HeLa [2]): 40 µM; MED (HeLa [3]): 77 µM; IC50 [4]: 80 µM; MED (HeLa [5]): 55 µM; IC50 (HeLa [6]): 50 µM; MED [7]: 65 µM; MED [8]: 40 µM; IC50 [9]: 40 µM; IC50 [10]: 40 µM; MED [11]: 65 µM; MED [12]: 80 µM; MED [13]: 80 µM; growth inhibition (GI) (SK-OV-3 [16]): inactive; IC50 [18]: 80 µM; inhibition (HL-60 [19]): inactive; IC50 (HL-60 [20]): 4.3 µM; MED [21]: 50 µM; IC50 [22]: 40 µM
2 | COc1ccc(/C=C/c2cc(OC)cc(OC)c2)cc1 [TRISMETHOXYRESVERATROL] | 15.6 | 20 | 12.2 | 17.7 | 26.7 | inactive | inactive | 13.3 | inactive | 55.5 | inhibition [24]: inactive; inhibition [25]: inactive; inhibition [26]: inactive; inhibition [28]: inactive; inhibition (HeLa [29]): inactive; inhibition [30]: inactive
3 | COc1cccc2c1C(=O)c1c(O)c3c(c(O)c1C2=O)C[C@@](O)(C(=O)CO)C[C@@H]3O[C@H]1C[C@H](N)[C@H](O)[C@H](C)O1 [DOXORUBICIN] | 3.7 | 1.6 | 1.5 | 3.8 | > 9.2 |  |  | 3.9 |  | 2.6 | 
